Source: PubChem
Rows were chosen to be rich in hits. Some 3.6% of all compounds tested hit in one or more screens of this group.
SR-BI DiI inh: blocks mouse SR-BI lipid uptake from DiI-HDL; Q61009; ldlA[mSR-BI] CHO cells, DiI-HDL uptake fluorescence, 3 h; inhibition, % at 12.5 µM; 320,000 tested, 0.96% active;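 active means mean replicate inhibition of at least 70% and a set share of replicates each scoring 70 or more; inconclusive means meets just one of the two criteria; inactive means fails both criteria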
Target sequence (Q61009 whole entry, looked up): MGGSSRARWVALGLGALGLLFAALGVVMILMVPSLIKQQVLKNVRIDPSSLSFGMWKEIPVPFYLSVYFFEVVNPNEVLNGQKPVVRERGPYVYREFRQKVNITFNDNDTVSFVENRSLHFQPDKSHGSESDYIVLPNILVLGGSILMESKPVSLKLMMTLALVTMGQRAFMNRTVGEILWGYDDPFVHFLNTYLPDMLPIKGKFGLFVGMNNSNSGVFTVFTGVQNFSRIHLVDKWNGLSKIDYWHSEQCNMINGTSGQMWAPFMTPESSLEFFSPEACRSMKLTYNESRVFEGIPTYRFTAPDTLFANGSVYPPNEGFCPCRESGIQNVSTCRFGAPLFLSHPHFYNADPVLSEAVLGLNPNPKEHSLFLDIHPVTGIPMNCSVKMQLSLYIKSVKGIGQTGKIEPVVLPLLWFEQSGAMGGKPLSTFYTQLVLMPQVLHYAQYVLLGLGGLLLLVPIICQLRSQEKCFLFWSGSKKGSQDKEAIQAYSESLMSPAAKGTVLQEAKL
Wnt act: activators of Wnt/beta-catenin signaling; Wnt/beta-catenin reporter cell assay, activator, plate reader; activation, % at 9.35 µM; 300,000 tested, 1.2% active; AID 743398; in the data active means activation above about 30%, passing the limit was not always enough; inconclusive means no clear call, values can overlap the other calls
SR-BI uptake up: SR-BI HDL lipid transfer activation | CHO ldlA[mSR-BI] cells, DiI-HDL uptake fluorescence, 3 h; 100 = double the neutral-control signal | activation, % at 12.5 µM | 320,000 tested, 0.096% active | AID 504775;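 active means mean replicate activation of at least 60% and every replicate at or above 60%; inconclusive means mean or all-replicate condition met, but not both; inactive means mean below 60% and not all replicates reaching 60%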
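system = CHO ldlA[mSR-BI] cells, LDL receptor-null, SR-BI overexpressing | medium = Ham's F12 with 0.5% BSA, HEPES 25 mM, pH 7.4 | probe or stimulus = DiI-HDL 10 µg/mL | compound dosing = single-point compound dose | incubation = compound exposure 3 h, 37 °C | technique = DiI fluorescence, bottom read | read-out = cell-associated DiI fluorescence as measure of HDL uptake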
MITF act: increases MITF-driven TRPM1 promoter luciferase signal. SK-MEL-5 TRPM1-promoter luciferase, 24 h; % of positive control, neutral wells = 0. activation, % at 12.5 µM. 300,000 tested, 0.75% active;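 active means mean activation of at least 80% with every replicate also reaching 80%; inconclusive means mean reaches 80% but some replicate falls short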
HSF-1 act: increases HSF-1 driven luciferase reporter signal. NIH3T3-HGL HSF-1 luciferase reporter, MG132, 8 h; 100% = twice DMSO control signal. activation, % at 9 µM. 300,000 tested, 1.7% active. AID 504408;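 active means mean replicate activation of at least 50% with a set share of replicates each reaching 50%; inconclusive means only one of those two conditions met; inactive means mean below 50% and too few replicates reaching it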
Of the large screens only hits and unclear results are named; the others gave an inactive call.

CCn1c(C(=O)NC2CCC(C)CC2)cc2sccc21 (configuration not stated)	MITF act 91.9
O=C(Nc1ccccc1C(F)(F)F)c1cc(-c2ccco2)on1	none
CCOc1ccc(NC(=O)CN(C)C(=O)c2ccncc2)cc1OCC	none
COc1ccc(-n2ncc3c(N4CCC(C)CC4)ncnc32)cc1	none (no result: MITF act)
O=C(N/N=C/c1ccc(Cl)c([N+](=O)[O-])c1)c1cc(-c2ccccc2)nc2ccccc12	HSF-1 act 128
C=CCCC(=O)Nc1nc(C)c(-c2csc(Nc3cccc(OC)c3)n2)s1	SR-BI DiI inh 87
Cc1cccc(Nc2nc(-c3ccc(F)cc3)cs2)n1	none (no result: MITF act)
Cc1onc(-c2c(Cl)cccc2Cl)c1NC(=O)NN(C)C	none
O=C(O)CSc1cc(NS(=O)(=O)c2ccc(Br)cc2)c2ccccc2c1O	HSF-1 act 114
Cc1cc(C)c(C#N)c(OCC2CCCO2)n1 (configuration not stated)	none (no result: SR-BI DiI inh, SR-BI uptake up, MITF act, HSF-1 act)
COc1ccc(NC(=O)c2ccccc2[N+](=O)[O-])cc1	none (no result: Wnt act)
CC(=O)Nc1ccc(/C=C2\Sc3ccccc3C2=O)cc1	none (no result: MITF act)
O=C(c1nnsc1S(=O)c1ccc(Cl)cc1)N1CCOCC1 (configuration not stated)	HSF-1 act 267.1
CCOc1ccc(NC(=O)CN(C)C(=O)c2c(C)nn(-c3ccccc3)c2Cl)cc1OCC	none
COc1ccc(-n2c(C)cc(-c3csc(N)n3)c2C)cc1	none (no result: Wnt act)
C/C(COc1ccccc1)=N\NC(=O)c1nnn(-c2nonc2N)c1CSc1ccc(C)cc1	none (no result: SR-BI DiI inh, SR-BI uptake up, MITF act, HSF-1 act)
Cc1cccc(C(c2c(C)nn(-c3ccccc3)c2N)c2c(C)nn(-c3ccccc3)c2N)c1	HSF-1 act 82.8
Nc1ccc2nc(NC(=O)C3CCCCC3)sc2c1	Wnt act 48
O=C(NC(=S)Nc1ncccn1)c1ccc(F)cc1	MITF act 101 (no result: SR-BI DiI inh, SR-BI uptake up)
COc1ccc(C(C)NC(=O)Cc2ccc(Br)cc2)cc1 (configuration not stated)	HSF-1 act 61 (no result: Wnt act)
O=C(c1cc(COc2c(F)cccc2F)on1)N1C[C@H]2CC[C@H]1C2	Wnt act 34, HSF-1 act 56
NC(=O)c1ccccc1NC(=O)Nc1cccc(Cl)c1Cl	HSF-1 act 77
Cc1nn(-c2ccccc2)c(N2CCCC2)c1/C=N/NC(=O)c1cc(-c2ccccc2)nc2ccccc12	SR-BI DiI inh 88.3
COc1ccc(-c2csc(Nc3ccc(C)cn3)n2)cc1OC	SR-BI DiI inh 77
COc1ccc(C=NNc2nc3ccccc3s2)cc1	none (no result: HSF-1 act)
CCOC(=O)[C@@H]1CSCCS(=O)(=O)N1C(=O)[C@H](CC(C)C)NC(=O)OC(C)(C)C	none (no result: SR-BI DiI inh, SR-BI uptake up, MITF act, HSF-1 act)
CCOC(=O)c1ccc(N2C(=O)CC(N3CCN(Cc4ccccc4)CC3)C2=O)cc1 (configuration not stated)	none (no result: Wnt act)
COc1ccc(O)c(C(=O)CC(=O)c2cccnc2)c1	Wnt act 34 (no result: HSF-1 act)
COc1ccc(/C=N/N2C(=O)CSC2=S)cc1	none (no result: Wnt act)
COc1cc(/C=C(\C#N)c2nc3ccccc3[nH]2)c([N+](=O)[O-])cc1OCc1ccccc1	SR-BI DiI inh 85 (no result: Wnt act)
Cc1nc2ccccn2c1C(=O)N/N=C/c1ccc2c(c1)OCO2	MITF act 88
CCN(CC)C(=O)c1ccc2nc([C@@H]3O[C@H](CO)[C@H](O)[C@H](O)[C@H]3O)[nH]c2c1	none (no result: SR-BI DiI inh, SR-BI uptake up, MITF act, HSF-1 act)
O=C(Nc1nnc(CCc2ccccc2)s1)c1ccccc1	HSF-1 act 50.7 (no result: MITF act)
CC(C)(C)NC(=O)c1ccc2c3c(cccc13)CC2	HSF-1 act 101
COC(=O)[C@@]12C[C@@H](CC(=O)NCCCN3CCCC3=O)C(=O)N(Cc3ccc4c(c3)OCO4)C1=CCC(C)(C)C2	none (no result: SR-BI DiI inh, SR-BI uptake up, MITF act, HSF-1 act)
Cc1cc(N/N=C/c2ccc([N+](=O)[O-])o2)nc2ccccc12	HSF-1 act 65
Cc1ccc(C)c(N2CCN(C(=S)Nc3ccc4nc(N5CCOCC5)cc(C)c4c3)CC2)c1	SR-BI DiI inh 87.0
Cc1ccc(-c2cc(C(=O)N3CCOCC3)c3cc(C)ccc3n2)cc1	Wnt act 31
C=CCNc1ncnc2c1[nH]c1ccc(C)cc12	HSF-1 act 62
Cc1cn([C@H]2C[C@H](O)[C@@H](/C=C/C(=O)NCc3ccc4c(c3)OCO4)O2)c(=O)[nH]c1=O	none (no result: SR-BI DiI inh, SR-BI uptake up, MITF act, HSF-1 act)
CCOC(=O)/C(=N\Nc1ccc(Cl)cc1)c1csc(Nc2ccccc2)n1	SR-BI DiI inh 109.5 (no result: Wnt act)
CC1(C)CC(=O)c2cnc(N3CCc4ccccc43)nc2C1	Wnt act 38.5 (no result: MITF act)
O=C(Nc1ccccc1C(=O)Nc1ccccc1C(=O)O)c1ccccc1	none
O=C(Cc1cn(Cc2ccccc2)c2ccccc12)Nc1ccc(Nc2cccnc2)c(Br)c1	none (no result: SR-BI DiI inh, SR-BI uptake up, MITF act, HSF-1 act)
Cc1cc(N=NC(=O)c2ccccc2O)c2ccccc2c1O	HSF-1 act 77
O=C(Nc1ccc(N2CCCC2)cc1)c1ccccc1[N+](=O)[O-]	none
Cc1c(O)ccc(/C=N/Nc2ncccc2[N+](=O)[O-])c1O	HSF-1 act 54.9 (no result: MITF act)
N#C/C=C/C(=C\Nc1ccc(Cl)cc1)S(=O)(=O)c1ccccc1	SR-BI DiI inh 85.1
COC(=O)C1=C(C)N(C)C(=NCc2ccc(OC)cc2)NC1c1cccc(F)c1 (configuration not stated)	none (no result: SR-BI DiI inh, SR-BI uptake up, MITF act, HSF-1 act)
N=C1S/C(=C\c2ccco2)C(=O)N1c1nccs1	HSF-1 act 97.8
CCSc1ccc(NC(=O)c2cccnc2)cc1	Wnt act 37 (no result: MITF act)
COC(=O)/C(=C\C(=O)c1ccccc1)Nc1ccc(OC)cc1	HSF-1 act 50.6 (no result: MITF act)
O=C(CNc1ccccc1OC(F)F)N1CCc2ccccc21	MITF act 107.6 (no result: Wnt act)
Nn1c(-c2cccs2)nc2sc3c(c2c1=O)CCCC3	HSF-1 act 70 (no result: Wnt act)
COc1cc(/C=C/c2ccccc2)cc(OC)c1	MITF act 96.4 (no result: HSF-1 act)
CCCC(=O)N1CCCC(c2cc(C(=O)NCc3ccccc3)no2)C1 (configuration not stated)	none (no result: SR-BI DiI inh, SR-BI uptake up, MITF act, HSF-1 act)
C#CCN(Cc1cccc(F)c1)C(=O)c1nnc2c3cc(F)ccc3n(S(=O)(=O)c3ccc(OC)cc3)c2n1	none (no result: SR-BI DiI inh, SR-BI uptake up, MITF act, HSF-1 act)
COc1ccccc1CCn1cnc(-c2cccc(F)c2)c1C(C)C	none (no result: SR-BI DiI inh, SR-BI uptake up, MITF act, HSF-1 act)
O=c1c2sccc2nc(SCc2ccc([N+](=O)[O-])cc2)n1Cc1ccccn1	HSF-1 act 59
